Active and inactive are the calls of the source. The calls are words filed in the database; no cut-off is given here.
Key:
Rattus norvegicus [1] = species: Rattus norvegicus; assay: Increase in TG-2 expression in albino Wistar rat primary 14 DIV astroglial cell at 25 uM after 24 hrs by CLSM analysis; assay type: functional
Summary of the method: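 Astrocytes at 14 DIV were treated with 25 µM for 24 h and fixed in 4% paraformaldehyde for 20 min. They were blocked with 1% normal serum for 1 h, then incubated overnight with anti-TG-2 monoclonal (1:500), followed by FITC and TRITC anti-IgG (1:64, 2 h each). Confocal imaging at fixed settings measured cytosolic and nuclear fluorescence intensity versus control after nonspecific subtraction.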

Rattus norvegicus [2] = species: Rattus norvegicus; assay: Activity at sigma 2 receptor in rat astroglial cells; assay type: cell-based
[3] = target: Sigma non-opioid intracellular receptor 1 (Cavia porcellus, UniProt Q60492); assay: Displacement of [3H](+)-pentazocine from guinea pig brain sigma 1 receptor
[4] = Displacement of [3H]DTG rom guinea pig brain sigma 2 receptor; design: species or system Cavia porcellus
Rattus norvegicus [5] = species: Rattus norvegicus; assay: Increase in TG-2 expression in albino Wistar rat primary astroglial cells at 25 uM after 24 hrs; assay type: functional
Summary of the method: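 Primary Wistar rat astrocytes at 14 DIV were exposed to ligand 25 µM for 24 h. Densitometric percentage of TG-2 versus untreated control; HUVEC extract as positive control. Mean ± SD of four experiments.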

Rattus norvegicus [6] = species: Rattus norvegicus; assay: Decrease of caspase 3 cleavage in albino Wistar rat primary astroglial cells at 25 uM after 24 hrs relative to control; assay type: functional
Summary of the method: (§1)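 Primary astrocytes from 1–2-day-old Wistar rat brains were grown 14 DIV, then exposed to ligand 25 µM for 24 h. Cells were lysed and sonicated, and 30 µg protein was run on 10% SDS-PAGE. Mean ± SD of four experiments; t test.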

[7] = Increase in apoptosis in albino Wistar rat primary 14 DIV astroglial cells at 25 uM after 24 hrs by TUNEL assay relative to control; assay type: functional
Summary of the method: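 Astrocytes at 14 DIV were treated 24 h at 25 µM. TUNEL labelling with fluorescein-dUTP at free 3′-OH DNA ends; apoptotic cells appear green (FITC), nonapoptotic cells red (PI). Apoptotic cells were counted against all cells in 10 random fields per dish and expressed as a percentage.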

Rattus norvegicus [8] = species: Rattus norvegicus; assay: Increase of caspase 3 cleavage in albino Wistar rat primary astroglial cells at 25 uM after 24 hrs relative to control; assay type: functional; summary of the method: as §1

Sigma non-opioid intracellular receptor 1, sequence (Q60492 whole entry): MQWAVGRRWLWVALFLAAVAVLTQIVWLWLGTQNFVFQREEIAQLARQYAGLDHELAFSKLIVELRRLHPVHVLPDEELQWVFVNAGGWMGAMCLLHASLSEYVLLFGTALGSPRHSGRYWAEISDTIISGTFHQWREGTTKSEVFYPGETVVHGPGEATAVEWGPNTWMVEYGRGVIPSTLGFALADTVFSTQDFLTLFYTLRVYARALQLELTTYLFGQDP

O=C(CCCN1CCC(O)(c2ccc(Cl)cc2)CC1)c1ccc(F)cc1
Activity (Rattus norvegicus [1]): Active | Activity (Rattus norvegicus [2]; filed as agonist): Agonist

COC(=O)C1(c2ccc(N)cc2)CC1CN1CCN(c2ncccn2)CC1 (stereo not given)
Ki [3]: > 10000 nM | Ki [4]: 3590 nM

COC(=O)C1(c2ccc([N+](=O)[O-])cc2)CC1CN1CCN(c2ccccn2)CC1 (stereo not given)
Ki [3]: 769 nM | Ki [4]: > 10000 nM

COC(=O)C1(c2ccccc2)CC1CN1CCC(Cc2ccccc2)CC1 (stereo not given)
Ki [3]: 2.2 nM | Ki [4]: 13.2 nM

COC(=O)C1(c2ccccc2)CC1CN1CCN(c2ccccn2)CC1 (stereo not given)
Ki [3]: 1330 nM | Ki [4]: 6290 nM

COC(=O)C1(c2ccc(C)cc2)CC1CN1CCN(c2ccccn2)CC1 (stereo not given)
Ki [3]: 497 nM | Ki [4]: 2170 nM

CN(C)CCN(C)CCc1ccc(Cl)c(Cl)c1
Activity (Rattus norvegicus [5]): inactive | Activity (Rattus norvegicus [1]): Active | Activity (Rattus norvegicus [6]): Active | Ratio [7]: 7% | Activity (Rattus norvegicus [2]; filed as agonist): Agonist

COC(=O)C1(c2ccc(OC)cc2)CC1CN1CCN(c2ncccn2)CC1 (stereo not given)
Ki [3]: 2030 nM | Ki [4]: > 10000 nM

COC(=O)C1(c2ccc(OC)cc2)CC1CN1CCN(c2ccccn2)CC1 (stereo not given)
Ki [3]: 1260 nM | Ki [4]: > 10000 nM

COC(=O)C1(c2ccc(Cl)cc2)CC1CN1CCN(c2ccccn2)CC1 (stereo not given)
Ki [3]: 707 nM | Ki [4]: 2400 nM

COC(=O)C1(c2ccc(OC)cc2)CC1CN1CCC(O)(c2ccccc2)CC1 (stereo not given)
Ki [3]: 3.1 nM | Ki [4]: 53 nM

COC(=O)C1(c2ccc([N+](=O)[O-])cc2)CC1CN1CCN(c2ncccn2)CC1 (stereo not given)
Ki [3]: 619 nM | Ki [4]: > 10000 nM

COC(=O)C1(c2ccc([N+](=O)[O-])cc2)CC1CN1CCC(O)(c2ccccc2)CC1 (stereo not given)
Ki [3]: 1.9 nM | Ki [4]: 18 nM

COC(=O)C1(c2ccccc2)CC1CN1CCC(O)(c2ccccc2)CC1 (stereo not given)
Ki [3]: 3.1 nM | Ki [4]: 34 nM

CC[C@H]1C[C@@H]2C[C@H]3c4[nH]c5ccc(OC)cc5c4CCN(C2)[C@@H]13 [IBOGAINE]
Ki [3]: 250 nM

COC(=O)C1(c2ccc([N+](=O)[O-])cc2)CC1CN1CCC(Cc2ccccc2)CC1 (stereo not given)
Ki [3]: 0.68 nM | Ki [4]: 9 nM

COC(=O)C1(c2ccccc2)CC1CN1CCN(c2ncccn2)CC1 (stereo not given)
Ki [3]: 3090 nM | Ki [4]: > 10000 nM

COC(=O)C1(c2ccc(C)cc2)CC1CN1CCN(c2ncccn2)CC1 (stereo not given)
Ki [3]: 353 nM | Ki [4]: 3360 nM

Cc1ccccc1NC(=N)Nc1ccccc1C [DITOLYLGUANIDINE]
Ki [4]: 49 nM

CC[C@H]1C[C@H]2C[C@H]3c4[nH]c5ccc(OC)cc5c4CCN(C2)[C@@H]13 [IBOGAINE]
Ki [4]: 9310 nM | Activity (Rattus norvegicus [5]): Active | Activity (Rattus norvegicus [1]): Active | Activity (Rattus norvegicus [8]): Active | Ratio [7]: 95% | Activity (Rattus norvegicus [2]; filed as agonist): Agonist

COC(=O)C1(c2ccc(OC)cc2)CC1CN1CCC(Cc2ccccc2)CC1 (stereo not given)
Ki [3]: 1 nM | Ki [4]: 14 nM

COC(=O)C1(c2ccc(Cl)cc2)CC1CN1CCN(c2ncccn2)CC1 (stereo not given)
Ki [3]: 350 nM | Ki [4]: 2710 nM

COC(=O)C1(c2ccc(Cl)cc2)CC1CN1CCC(O)(c2ccccc2)CC1 (stereo not given)
Ki [3]: 1.7 nM | Ki [4]: 19 nM

COC(=O)C1(c2ccc(N)cc2)CC1CN1CCN(c2ccccn2)CC1 (stereo not given)
Ki [3]: > 10000 nM | Ki [4]: > 10000 nM

COC(=O)C1(c2ccc(C)cc2)CC1CN1CCC(Cc2ccccc2)CC1 (stereo not given)
Ki [3]: 0.97 nM | Ki [4]: 8.9 nM

CC(C)=CCN1CC[C@]2(C)c3cc(O)ccc3C[C@H]1[C@H]2C [(+)-PENTAZOCINE]
Ki [4]: 1540 nM | Activity (Rattus norvegicus [6]): Active | Activity (Rattus norvegicus [2]): inactive

COC(=O)C1(c2ccc(Cl)cc2)CC1CN1CCC(Cc2ccccc2)CC1 (stereo not given)
Ki [3]: 0.82 nM | Ki [4]: 11.9 nM

Reference: ChEMBL document CHEMBL1142963, “Novel sigma receptor ligands: synthesis and biological profile” (J Med Chem, 2007)
